Assay results reported in ChEMBL document CHEMBL2331340, “Novel antitumor indolizino[6,7-b]indoles with multiple modes of action: DNA cross-linking and topoisomerase I and II inhibition” (J Med Chem, 2013).

Columns and labels:
CCRF-CEM = test: Cytotoxicity against human CCRF-CEM cells after 72 hrs by XTT assay; format: functional, cell-based
Method in brief: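 CCRF-CEM T-ALL cells incubated with compound for 72 h. XTT with phenazine methosulfate then added for 6 h at 37 °C, absorbance read at 450 and 630 nm. IC50 from six or seven concentrations by median-effect analysis; mean ± STDEV, n = 3.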

[1] = Cytotoxicity against human OECM1 cells after 72 hrs by Alamar blue assay; format: functional, cell-based; details: OECM1, 72 h
Method in brief: (§1)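 Cells exposed to compound for 72 h, then Alamar blue added with a further 10−12 h at 37 °C and a spectrophotometric read. IC50 from six or seven concentrations by median-effect analysis; mean ± STDEV, n = 3. CL141T is a line derived from a patient lung tumor passaged as a SCID mouse xenograft.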

PC-3 = test: Cytotoxicity against human PC3 cells after 72 hrs by Alamar blue assay; format: functional, cell-based; details: PC-3, 72 h; method in brief: as §1
[2] = Cytotoxicity against human CL141T cells after 72 hrs by Alamar blue assay; format: functional, cell-based; method in brief: as §1
HCT-116 = test: Cytotoxicity against human HCT116 cells after 72 hrs by Alamar blue assay; format: functional, cell-based; details: HCT-116, 72 h; method in brief: as §1
[3] = Cytotoxicity against human H460 cells after 72 hrs by Alamar blue assay; format: functional, cell-based; details: NCI-H460, 72 h; method in brief: as §1
MX1 = test: Cytotoxicity against human MX1 cells after 72 hrs by SRB assay; format: functional, cell-based; details: MX1, 72 h
[4] = Resistance factor, ratio of IC50 for human KB-VIN10 cells to IC50 for human KB cells; format: functional
[5] = Cytotoxicity against human KB-VIN10 cells after 72 hrs by Alamar blue assay; details: KB-VIN10, 72 h
KB = test: Cytotoxicity against human KB cells after 72 hrs by Alamar blue assay
[6] = Cytotoxicity against human MES-SA/Dx5 cells after 72 hrs by Presto Blue assay; format: functional, cell-based; details: MES-SA/Dx5, 72 h
Method in brief: (§2)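 MES-SA and doxorubicin-resistant MES-SA/dx5 cells exposed for 72 h, then PrestoBlue added for 3 h at 37 °C, absorbance read at 570 and 600 nm. IC50 by median-effect analysis of six or seven concentrations; mean ± STDEV of three to six independent experiments.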

[7] = Cytotoxicity against human MES-SA cells after 72 hrs by Presto Blue assay; format: functional, cell-based; method in brief: as §2
MES-SA = test: Resistance factor, ratio of IC50 for human MES-SA/Dx5 cells to IC50 for human MES-SA cells; format: functional
HT-29 = test: Cytotoxicity against human HT-29 cells after 72 hrs by Alamar blue assay; format: functional, cell-based; details: HT-29, 72 h; method in brief: as §1
A549 = test: Cytotoxicity against human A549 cells after 72 hrs by Alamar blue assay; format: functional, cell-based; details: A549, 72 h; method in brief: as §1
[8] = Cytotoxicity against human HEL299 cells; format: cell-based; details: HEL 299

Row | Compound | IC50 (CCRF-CEM) [µM] | IC50 [1] [µM] | IC50 (PC-3) [µM] | IC50 [2] [µM] | IC50 (HCT-116) [µM] | other results
1 | Cn1c2c(c3ccccc31)Cc1c(CO)c(CO)c(-c3ccc(F)c(F)c3)n1C2 | 7.94 | – | – | – | – | –
2 | Cc1c(CO)c(CO)c2n1Cc1c(c3ccccc3n1Cc1ccccc1)C2 | 0.29 | 4.17 | 4.52 | 2.76 | – | –
3 | CCNC(=O)OCc1c(COC(=O)NCC)c(-c2ccc(OC)c(OC)c2)n2c1Cc1c(n(C)c3ccccc13)C2 | 0.3 | 5.29 | 8.03 | 11.2 | – | –
4 | CCNC(=O)OCc1c(COC(=O)NCC)c2n(c1CC)Cc1c(c3ccccc3n1C)C2 | 0.16 | 3.9 | 5 | 2.85 | 1.8 | –
5 | COc1ccc(-c2c(COC(=O)NC(C)C)c(COC(=O)NC(C)C)c3n2Cc2c(c4ccccc4n2C)C3)cc1OC | 0.3 | – | – | – | – | –
6 | CC(C)NC(=O)OCc1c(COC(=O)NC(C)C)c(-c2ccccc2)n2c1Cc1c(n(C)c3ccccc13)C2 | 0.13 | 4.87 | 7.84 | 9.6 | – | IC50 [3]: 4.72 µM
7 | COc1ccc(-c2c(CO)c(CO)c3n2Cc2c(c4ccccc4n2C)C3)cc1 | 1.3 | – | – | – | – | –
8 | CC(C)NC(=O)OCc1c(COC(=O)NC(C)C)c(-c2ccc(Cl)cc2)n2c1Cc1c(n(C)c3ccccc13)C2 | 0.44 | 12.7 | 13.1 | 14 | 9.28 | IC50 (MX1): 12.4 µM
9 | COc1ccc(-c2c(COC(=O)NC(C)C)c(COC(=O)NC(C)C)c3n2Cc2c(c4ccccc4n2C)C3)cc1 | 0.12 | 4.17 | 6.84 | 4 | 5.93 | IC50 [3]: 9.52 µM
10 | Cn1c2c(c3ccccc31)Cc1c(CO)c(CO)c(-c3ccccc3)n1C2 | 1.17 | – | – | – | – | –
11 | COc1ccc(-c2c(CO)c(CO)c3n2Cc2c(c4ccccc4n2C)C3)cc1OC | 0.96 | 37.2 | 37.9 | 33.1 | – | –
12 | CCNC(=O)OCc1c(COC(=O)NCC)c2n(c1C)Cc1c(c3ccccc3n1Cc1ccccc1)C2 | 0.14 | 5.42 | 5.05 | – | 3.84 | IC50 [3]: 8.31 µM
13 | COc1cc(-c2c(COC(=O)NC(C)C)c(COC(=O)NC(C)C)c3n2Cc2c(c4ccccc4n2C)C3)cc(OC)c1OC | 0.95 | – | – | – | – | –
14 | CCNC(=O)OCc1c(COC(=O)NCC)c(-c2ccc(OC)cc2)n2c1Cc1c(n(C)c3ccccc13)C2 | 0.1 | 6.15 | 8.3 | 8.13 | 7.1 | –
15 | CC(C)NC(=O)OCc1c(COC(=O)NC(C)C)c(-c2ccc(F)c(F)c2)n2c1Cc1c(n(C)c3ccccc13)C2 | 0.44 | 15.2 | 34.2 | 18.3 | – | –
16 | Cn1c2c(c3ccccc31)Cc1c(CO)c(CO)c(-c3ccc(Cl)cc3)n1C2 | 4.58 | 17.2 | 12.9 | 23.8 | 17.5 | IC50 (MX1): 11.3 µM
17 | CC(C)NC(=O)OCc1c(COC(=O)NC(C)C)c(-c2ccc(F)c(Cl)c2)n2c1Cc1c(n(C)c3ccccc13)C2 | 1.91 | – | – | – | – | –

Row | Compound | IC50 (CCRF-CEM) [µM] | IC50 [1] [µM] | IC50 (PC-3) [µM] | IC50 [2] [µM] | IC50 (HCT-116) [µM] | other results
18 | CCc1c(COC(=O)NC(C)C)c(COC(=O)NC(C)C)c2n1Cc1c(c3ccccc3n1C)C2 | 0.16 | 2.02 | 2.1 | 2.66 | 2.22 | –
19 | CC[C@]1(O)C[C@H]2CN(CCc3c([nH]c4ccccc34)[C@@](C(=O)OC)(c3cc4c(cc3OC)N(C=O)[C@H]3[C@@](O)(C(=O)OC)[C@H](OC(C)=O)[C@]5(CC)C=CCN6CC[C@]43[C@@H]65)C2)C1 [VINCRISTINE] | – | – | – | – | – | Ratio IC50 [4]: 143.7; IC50 [5]: 0.303 µM; IC50 (KB): 0.00211 µM
20 | Cn1c2c(c3ccccc31)Cc1c(CO)c(CO)c(-c3ccc(F)cc3)n1C2 | 1.46 | – | – | – | – | –
21 | CCNC(=O)OCc1c(COC(=O)NCC)c(-c2ccccc2)n2c1Cc1c(n(C)c3ccccc13)C2 | 0.23 | 5.19 | 9.13 | 10.5 | – | –
22 | COc1cccc2c1C(=O)c1c(O)c3c(c(O)c1C2=O)C[C@@](O)(C(=O)CO)C[C@@H]3O[C@H]1C[C@H](N)[C@H](O)[C@H](C)O1 [DOXORUBICIN] | – | – | – | – | – | IC50 [6]: 2.3 µM; IC50 [7]: 0.038 µM; Ratio IC50 (MES-SA): 60.52
23 | COc1cc(-c2c(CO)c(CO)c3n2Cc2c(c4ccccc4n2C)C3)cc(OC)c1OC | 4.45 | – | – | – | – | –
24 | CCc1c(CO)c(CO)c2n1Cc1c(c3ccccc3n1C)C2 | 0.2 | 2.11 | 3.32 | 1.32 | – | Ratio IC50 [4]: 0.79; IC50 [5]: 1.56 µM; IC50 (HT-29): 8.56 µM; IC50 [6]: 0.47 µM; IC50 [7]: 0.77 µM; Ratio IC50 (MES-SA): 0.61; IC50 (A549): 3.15 µM; IC50 [8]: 4.24 µM; IC50 (KB): 1.97 µM
25 | CCNC(=O)OCc1c(COC(=O)NCC)c(-c2ccc(F)c(Cl)c2)n2c1Cc1c(n(C)c3ccccc13)C2 | 1.8 | – | – | – | – | –
26 | CCNC(=O)OCc1c(COC(=O)NCC)c(-c2ccc(Cl)cc2)n2c1Cc1c(n(C)c3ccccc13)C2 | 0.35 | 9.01 | 4.95 | 7.88 | 1.17 | IC50 (MX1): 1.83 µM
27 | Cc1c(COC(=O)NC(C)C)c(COC(=O)NC(C)C)c2n1Cc1c(c3ccccc3n1C)C2 | 0.03 | 1.45 | 3.03 | 2.43 | 1.26 | IC50 (HT-29): 10.8 µM; IC50 (MX1): 0.25 µM; IC50 (A549): 3.81 µM
28 | Cn1c2c(c3ccccc31)Cc1c(CO)c(CO)c(-c3ccc(F)c(Cl)c3)n1C2 | 14.4 | – | – | – | – | –
29 | CCNC(=O)OCc1c(COC(=O)NCC)c(-c2cc(OC)c(OC)c(OC)c2)n2c1Cc1c(n(C)c3ccccc13)C2 | 0.62 | – | – | – | – | –
30 | CCNC(=O)OCc1c(COC(=O)NCC)c(-c2ccc(F)c(F)c2)n2c1Cc1c(n(C)c3ccccc13)C2 | 0.13 | 14.4 | 6.76 | 9.61 | – | IC50 [3]: 18.9 µM
31 | Cc1c(COC(=O)NC(C)C)c(COC(=O)NC(C)C)c2n1Cc1c(c3ccccc3n1Cc1ccccc1)C2 | 0.1 | 4.2 | 4.18 | 4.66 | 3.92 | IC50 [3]: 7.26 µM
32 | CCNC(=O)OCc1c(COC(=O)NCC)c(-c2ccc(F)cc2)n2c1Cc1c(n(C)c3ccccc13)C2 | 0.39 | 8.6 | 14.6 | 12.4 | – | –
33 | CCn1c2c(c3ccccc31)Cc1c(COC(=O)NC(C)C)c(COC(=O)NC(C)C)c(C)n1C2 | 0.14 | 2.27 | 3.28 | 1.88 | 2.2 | IC50 (HT-29): 6.36 µM; IC50 (A549): 2.64 µM
